Measured values gathered from unrelated publications.
Target: Serine/threonine-protein kinase Nek4 (NEK4, Homo sapiens, UniProt P51957)

| Compound | assay | setting | remaining binding |
| --- | --- | --- | --- |
| COc1ncc2cc3ccccc3nc2c1C#N | cell-free assay, competition with immobilised ligand | 5 µM | 93% |
| N[C@@H]1CCN(c2nccc(-c3cnn4ncccc34)n2)C1 | binding | 1 µM | 100% |
| Cn1nc(C(=O)NCc2ccc(C(=O)O)cc2)cc1-c1ccc2[nH]ccc2c1 | cell-free assay, competition with immobilised ligand | 0.1 µM | 84% |
| CN(c1nccc(-c2cnn3ncccc23)n1)C1CC1 | binding | 1 µM | 100% |
| CC(=O)C1=C(C)N(c2cccc(C(F)(F)F)c2)C(=O)N[C@@H]1c1ccc(C#N)nc1 | cell-free assay, competition with immobilised ligand | 1 µM | 93.9% |
| c1cnn2ncc(-c3ccnc(N4CCC45COC5)n3)c2c1 | binding | 1 µM | 68% |
| O=C(NCC1CCOCC1)c1n[nH]cc1NC(=O)c1c(F)cccc1F | binding, competition with immobilised ligand | 1 µM | 78% |
| Nc1ncc2c(n1)-c1c([nH]c3ccc(C#CC4CC4)cc13)CCCC2 | binding, competition with immobilised ligand | 1 µM | 84% |
| CO[C@@H](C)c1c(Nc2ccc([C@H](N(C)C(=O)C3CCS(=O)(=O)CC3)C(F)(F)F)cc2)cnc2cc(Cl)nn12 | cell-free assay, competition with immobilised ligand | 1 µM | 90% |
| O=C(c1ccc(Nc2ncc(Cl)c(-c3ccc(Cl)s3)n2)cc1)N1CCC(N2CCCC2)CC1 | binding, competition with immobilised ligand | 1 µM | 30% |
| CC1=C(C#N)C(c2ccc3c(c2)c(NC(=O)c2ccccc2C)nn3C)C(C#N)=C(C)N1 | cell-free assay, competition with immobilised ligand | 1 µM | 100% |
| CN(CCCC(F)(F)F)c1nccc(-c2cnn3ncccc23)n1 | binding | 1 µM | 92% |
| FC(F)(F)Oc1cccc(-c2cnc3ccc(-c4ccncc4)nn23)c1 | cell-free assay, competition with immobilised ligand | 5 µM | 94% |
| CCC(=O)N[C@H]1CC[C@@H](C(=O)N(C)c2ccc(-c3nc4ccccc4o3)cc2)C1 | cell-free assay, competition with immobilised ligand | 1 µM | 99% |
| O=C(NCCCN1CCOCC1)c1ccc(Nc2ncc(Cl)c(-c3ccc(Cl)s3)n2)cc1 | binding, competition with immobilised ligand | 1 µM | 40% |
| C[C@@H](c1ccc(-n2cnc3c(N)ncnc32)cc1)N1CCc2nn(C)c(Cc3ccccc3)c2C1=O | binding, competition with immobilised ligand | 0.1 µM | 82% |
| FC(F)(F)c1ccc2c(c1)nc(-c1cccnc1)n2C1CC1 | cell-free assay, competition with immobilised ligand | 1 µM | 100% |
| CC1CCCN1c1nccc(-c2cnn3ncccc23)n1 (stereo not drawn) | binding | 1 µM | 100% |
| O=C(NCCCN1CCOCC1)c1ccc(Nc2nccc(-c3cc4ccccc4s3)n2)cc1 | binding, competition with immobilised ligand | 1 µM | 100% |
| C[C@H]1CCN(c2nccc(-c3cnn4ncccc34)n2)C1 | binding | 1 µM | 81% |
| CNC(=O)[C@@H]1CC[C@@H](n2c(-c3ccc4cnccc4c3)nc3ccc(C(=O)NCc4cccc(C(N)=O)c4)cc32)C1 | binding, competition with immobilised ligand | 1 µM | 100% |
